In ChEMBL document CHEMBL1153373, “Effect of ring size on conformation and biological activity of cyclic cationic antimicrobial peptides” (J Med Chem, 2009):
Converted amounts (≈) assume the structure as drawn. Square brackets hold non-standard residues; d marks the D form. Peptide text beside a SMILES is read from it. Orn = NCCC[C@H](N)C(=O)O

Key:
[1] = test system: Staphylococcus aureus; experiment: Antimicrobial activity against Staphylococcus aureus after 24 hrs by standard microtiter dilution method; format: functional
[2] = test system: Cryptococcus neoformans; experiment: Antimicrobial activity against Cryptococcus neoformans after 24 hrs by standard microtiter dilution method; format: functional
Outline: (§1)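 Fungal MICs were determined by standard microtitre dilution, taken as the lowest peptide concentration inhibiting growth after 24 h incubation at 37 °C.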

[3] = Therapeutic index, ratio of hemolytic activity in human RBC to MIC for Pseudomonas aeruginosa; details: human red blood cells (RBC), read-out: TI
[4] = Toxicity in human RBC assessed as fold reduction in hemolytic activity at 100 ug/ml after 24 hrs relative to control; format: cell-based; details: erythrocyte
[5] = test system: Streptococcus pyogenes; experiment: Antimicrobial activity against Streptococcus pyogenes after 24 hrs by standard microtiter dilution method; format: functional
[6] = Therapeutic index, ratio of hemolytic activity in human RBC to MIC for Candida albicans; details: human red blood cells (RBC), read-out: TI
[7] = test system: Candida albicans; experiment: Antimicrobial activity against Candida albicans after 24 hrs by standard microtiter dilution method; format: functional; outline: as §1
[8] = test system: Serratia marcescens; experiment: Antimicrobial activity against Serratia marcescens after 24 hrs by standard microtiter dilution method; format: functional
[9] = test system: Pseudomonas aeruginosa; experiment: Antimicrobial activity against Pseudomonas aeruginosa after 24 hrs by standard microtiter dilution method; format: functional
[10] = Therapeutic index, ratio of hemolytic activity in human RBC to MIC for Stenotrophomonas maltophilia; details: human red blood cells (RBC), read-out: TI
[11] = test system: Acinetobacter calcoaceticus; experiment: Antimicrobial activity against Acinetobacter calcoaceticus after 24 hrs by standard microtiter dilution method; format: functional
[12] = test system: Klebsiella pneumoniae; experiment: Antimicrobial activity against Klebsiella pneumoniae after 24 hrs by standard microtiter dilution method; format: functional
[13] = test system: Stenotrophomonas maltophilia; experiment: Antimicrobial activity against Stenotrophomonas maltophilia after 24 hrs by standard microtiter dilution method; format: functional
[14] = Therapeutic index, ratio of hemolytic activity in human RBC to MIC for Corynebacterium jeikeium; details: human red blood cells (RBC), read-out: TI
[15] = test system: Staphylococcus epidermidis; experiment: Antimicrobial activity against Staphylococcus epidermidis after 24 hrs by standard microtiter dilution method; format: functional
[16] = test system: Streptococcus mitis; experiment: Antimicrobial activity against Streptococcus mitis after 24 hrs by standard microtiter dilution method; format: functional
[17] = Therapeutic index, ratio of hemolytic activity in human RBC to MIC for Streptococcus pneumoniae; details: human red blood cells (RBC), read-out: TI
[18] = Therapeutic index, ratio of hemolytic activity in human RBC to MIC for Cryptococcus neoformans; details: human red blood cells (RBC), read-out: TI
[19] = test system: Streptococcus pneumoniae; experiment: Antimicrobial activity against Streptococcus pneumoniae after 24 hrs by standard microtiter dilution method; format: functional
[20] = Therapeutic index, ratio of hemolytic activity in human RBC to MIC for Streptococcus mitis; details: human red blood cells (RBC), read-out: TI
[21] = test system: Enterococcus faecalis; experiment: Antimicrobial activity against Enterococcus faecalis after 24 hrs by standard microtiter dilution method; format: functional
[22] = Therapeutic index, ratio of hemolytic activity in human RBC to MIC for Enterobacter cloacae; details: human red blood cells (RBC), read-out: TI
[23] = Therapeutic index, ratio of hemolytic activity in human RBC to MIC for Serratia marcescens; details: human red blood cells (RBC), read-out: TI
[24] = Therapeutic index, ratio of hemolytic activity in human RBC to MIC for Enterococcus faecalis; details: human red blood cells (RBC), read-out: TI
[25] = test system: Corynebacterium jeikeium; experiment: Antimicrobial activity against Corynebacterium jeikeium after 24 hrs by standard microtiter dilution method; format: functional
[26] = Toxicity in human RBC assessed as hemolytic activity at 100 ug/ml after 24 hrs relative to control; format: cell-based, Erythrocyte; details: human red blood cells (RBC), read-out: Activity
Outline: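 Human erythrocytes in saline were exposed to peptide at 100 µg/mL for 24 h at 37 °C. Result is expressed as percent hemolysis.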

[27] = Therapeutic index, ratio of hemolytic activity in human RBC to MIC for Acinetobacter calcoaceticus; details: human red blood cells (RBC), read-out: TI
[28] = Therapeutic index, ratio of hemolytic activity in human RBC to MIC for Staphylococcus epidermidis; details: human red blood cells (RBC), read-out: TI
[29] = Therapeutic index, ratio of hemolytic activity in human RBC to MIC for Streptococcus pyogenes; details: human red blood cells (RBC), read-out: TI
[30] = test system: Enterobacter cloacae; experiment: Antimicrobial activity against Enterobacter cloacae after 24 hrs by standard microtiter dilution method; format: functional
[31] = Therapeutic index, ratio of hemolytic activity in human RBC to MIC for Klebsiella pneumoniae; details: human red blood cells (RBC), read-out: TI
[32] = test system: Escherichia coli; experiment: Antimicrobial activity against Escherichia coli after 24 hrs by standard microtiter dilution method; format: functional
[33] = Therapeutic index, ratio of hemolytic activity in human RBC to MIC for Staphylococcus aureus; details: human red blood cells (RBC), read-out: TI
[34] = Therapeutic index, ratio of hemolytic activity in human RBC to MIC for Escherichia coli; details: human red blood cells (RBC), read-out: TI

Structure (SMILES)	MIC [1]	MIC [2]	selectivity ratio [3]	Activity [4]	MIC [5]	selectivity ratio [6]	MIC [7]	MIC [8]	MIC [9]	selectivity ratio [10]	MIC [11]	MIC [12]	MIC [13]	selectivity ratio [14]	MIC [15]	MIC [16]	selectivity ratio [17]	selectivity ratio [18]	MIC [19]	selectivity ratio [20]	other results
CC(C)C[C@@H]1NC(=O)[C@H](CCCCN)NC(=O)[C@H](C(C)C)NC(=O)[C@@H]2CCCN2C(=O)[C@@H](Cc2ccc(O)cc2)NC(=O)[C@H](CC(C)C)NC(=O)[C@H](CCCCN)NC(=O)[C@H](C(C)C)NC(=O)[C@H](CCCCN)NC(=O)[C@H](CC(C)C)NC(=O)[C@@H]2CCCN2C(=O)[C@@H](Cc2ccc(O)cc2)NC(=O)[C@H](C(C)C)NC(=O)[C@H](CCCCN)NC1=O (cyclo(KLKV[dY]PLKVKL[dY]PV))	32 µg/mL (≈ 19.2 µM)	2 µg/mL (≈ 1.2 µM)	2	1	1 µg/mL (≈ 0.599 µM)	2	64 µg/mL (≈ 38.3 µM)	256 µg/mL (≈ 153 µM)	64 µg/mL (≈ 38.3 µM)	2	16 µg/mL (≈ 9.58 µM)	128 µg/mL (≈ 76.6 µM)									
CC(C)C[C@@H]1NC(=O)[C@H](CCCCN)NC(=O)[C@H](C(C)C)NC(=O)[C@@H]2CCCN2C(=O)[C@@H](Cc2ccc(O)cc2)NC(=O)[C@H](CC(C)C)NC(=O)[C@H](CCCCN)NC(=O)[C@H](C(C)C)NC(=O)[C@@H]2CCCN2C(=O)[C@@H](Cc2ccc(O)cc2)NC1=O (cyclo(KL[dY]PVKL[dY]PV))		1 µg/mL (≈ 0.832 µM)	1	1								32 µg/mL (≈ 26.6 µM)	16 µg/mL (≈ 13.3 µM)	100	2 µg/mL (≈ 1.66 µM)	1 µg/mL (≈ 0.832 µM)	100	100	1 µg/mL (≈ 0.832 µM)	100	MIC [21]: 2 µg/mL (≈ 1.66 µM)
CC(C)C[C@@H]1NC(=O)[C@H](CCCCN)NC(=O)[C@H](C(C)C)NC(=O)[C@@H]2CCCN2C(=O)[C@@H](Cc2ccc(O)cc2)NC(=O)[C@H](CC(C)C)NC(=O)[C@H](CCCCN)NC(=O)[C@H](C(C)C)NC(=O)[C@H](CCCCN)NC(=O)[C@H](CC(C)C)NC(=O)[C@@H]2CCCN2C(=O)[C@@H](Cc2ccc(O)cc2)NC(=O)[C@H](CCCCN)NC1=O (cyclo(VKLK[dY]PLKVKL[dY]P))																					selectivity ratio [22]: 4; selectivity ratio [23]: 2
CC(C)C[C@@H]1NC(=O)[C@H](CCCN)NC(=O)[C@H](C(C)C)NC(=O)[C@@H]2CCCN2C(=O)[C@@H](Cc2ccccc2)NC(=O)[C@H](CC(C)C)NC(=O)[C@H](CCCN)NC(=O)[C@H](C(C)C)NC(=O)[C@@H]2CCCN2C(=O)[C@@H](Cc2ccccc2)NC1=O [GRAMICIDIN S] (cyclo(L[dF]PV[Orn]L[dF]PV[Orn]))	2 µg/mL (≈ 1.75 µM)	1 µg/mL (≈ 0.876 µM)	3	1	0.5 µg/mL (≈ 0.438 µM)	12	8 µg/mL (≈ 7.01 µM)	256 µg/mL (≈ 224 µM)	32 µg/mL (≈ 28 µM)	12	8 µg/mL (≈ 7.01 µM)	16 µg/mL (≈ 14 µM)	8 µg/mL (≈ 7.01 µM)	25	2 µg/mL (≈ 1.75 µM)	0.5 µg/mL (≈ 0.438 µM)	100	100	1 µg/mL (≈ 0.876 µM)	200	selectivity ratio [24]: 50; MIC [25]: 4 µg/mL (≈ 3.5 µM); hemolysis at 24 h, 100 ug/ml [26]: 100%; selectivity ratio [27]: 12; selectivity ratio [28]: 50; selectivity ratio [29]: 200; MIC [30]: 32 µg/mL (≈ 28 µM); selectivity ratio [31]: 6; selectivity ratio [22]: 3; MIC [32]: 16 µg/mL (≈ 14 µM); selectivity ratio [33]: 50; selectivity ratio [34]: 6; selectivity ratio [23]: 0.3; MIC [21]: 2 µg/mL (≈ 1.75 µM)
